# ChEMBL document CHEMBL2021781, “Dual targeting of histone deacetylase and topoisomerase II with novel bifunctional inhibitors” (J Med Chem, 2012)
# Activity calls are given as the source filed them. No cut-off for these calls is given here.
# Experiments:
# [1] = Drug uptake in human DU145 cell perinuclear region at 1 uM after 4 hrs by confocal microscopic analysis; format: ADME, cell-based; settings: du-145, 4 h
# How it was run: (§1)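 Cells plated on glass coverslips 24 h ahead, then given fresh media with compound at 1 μM for 4 h. After a PBS wash, coverslips were mounted and intracellular distribution imaged by confocal microscopy, excitation 488 nm. Done in DU-145 cells, with A549 lung tumor cells also examined.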
# Histone deacetylase 8 = biological target: T1, Histone deacetylase 8 (Homo sapiens, UniProt Q9BY41); test: Inhibition of HDAC8 in human HeLa cell nuclear extract using Fluor de Lys as substrate after 15 mins by fluorometric analysis
# T1 sequence (Q9BY41 whole entry): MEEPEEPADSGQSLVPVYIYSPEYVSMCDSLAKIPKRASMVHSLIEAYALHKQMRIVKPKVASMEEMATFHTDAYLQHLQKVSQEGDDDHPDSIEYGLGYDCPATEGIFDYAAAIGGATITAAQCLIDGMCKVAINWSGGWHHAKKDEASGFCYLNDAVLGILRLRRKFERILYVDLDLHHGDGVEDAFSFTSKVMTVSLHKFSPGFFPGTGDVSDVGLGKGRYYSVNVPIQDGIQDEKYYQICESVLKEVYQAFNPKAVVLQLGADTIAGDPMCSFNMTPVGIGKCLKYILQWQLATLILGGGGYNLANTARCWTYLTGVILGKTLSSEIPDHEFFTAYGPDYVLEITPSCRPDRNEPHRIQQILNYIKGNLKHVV
# SK-MES-1 = test: Antiproliferative activity against human SKMES1 cells after 72 hrs by MTS assay; format: functional, cell-based; settings: SK-MES-1, 72 h
# [2] = biological target: T2, Histone deacetylase (Homo sapiens) (UniProt Q13547+O15379+Q9UBN7+Q92769+Q9UQL6+Q8WUI4+Q9BY41+Q96DB2+P56524+Q9UKV0+Q969S8); test: Inhibition of HDAC in human DU145 cells assessed as histone H4 acetylation after 24 hrs by Western blot analysis; format: cell-based; settings: DU-145
# How it was run: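 DU-145 cells passaged 24 h before dosing, then exposed 24 h to compound in growth medium (final DMSO 0.1%); controls received 0.1% DMSO. Lysed in RIPA with protease inhibitors at 4°C, cleared at 14,000 × g. Protein quantified against BSA, boiled, transferred to nitrocellulose. Probed for acetyl-H3, acetyl-H4 and p21waf1 with actin loading control; read by near-infrared scanning at 700/800 nm.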
# DU-145 = test: Antiproliferative activity against human DU145 cells after 72 hrs by MTS assay; format: functional, cell-based; settings: DU-145, 72 h
# How it was run: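 DU-145 cells passaged 24 h before dosing and exposed 72 h; compounds from 10 mM DMSO stocks; controls given media with 0.1% DMSO; 37°C, 5% CO2. Viability read by MTS assay, with Trypan Blue staining also used. IC50 from the average of two experiments, each run in triplicate.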
# [3] = biological target: T2, Histone deacetylase (Homo sapiens); settings: DU-145, 0.5 to 1 uM
# [4] = biological target: Histone deacetylase (HDAC1 and HDAC2) (Homo sapiens, UniProt Q13547+Q92769); test: Inhibition of HDAC1/2 in human HeLa cell nuclear extract using Fluor de Lys as substrate after 15 mins by fluorometric analysis; format: protein assay
# [5] = Drug uptake in human A549 cell perinuclear region at 1 uM after 4 hrs by confocal microscopic analysis; format: ADME, cell-based; settings: a549, 4 h; how it was run: as §1
# MCF7 = test: Antiproliferative activity against human MCF7 cells after 72 hrs by MTS assay; format: functional, cell-based; settings: MCF7, 72 h
# [6] = biological target: T2, Histone deacetylase (Homo sapiens); test: Inhibition of HDAC in human DU145 cells assessed as upregulation of p21 expression at 5 times IC50 concentration after 4 hrs by Western blot analysis relative to control; format: cell-based; settings: DU-145
# How it was run: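 Lysed in RIPA with protease inhibitors, cleared 14,000 RPM at 4°C. Immunoblotted, probing acetylated versus total tubulin; p21 also checked. Near-infrared detection at 700/800 nm.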
# [7] = biological target: T3, Protein deacetylase HDAC6 (Homo sapiens, UniProt Q9UBN7); test: Inhibition of HDAC6 in human HeLa cell nuclear extract using Fluor de Lys as substrate after 15 mins by fluorometric analysis
# T3 sequence (Q9UBN7 whole entry): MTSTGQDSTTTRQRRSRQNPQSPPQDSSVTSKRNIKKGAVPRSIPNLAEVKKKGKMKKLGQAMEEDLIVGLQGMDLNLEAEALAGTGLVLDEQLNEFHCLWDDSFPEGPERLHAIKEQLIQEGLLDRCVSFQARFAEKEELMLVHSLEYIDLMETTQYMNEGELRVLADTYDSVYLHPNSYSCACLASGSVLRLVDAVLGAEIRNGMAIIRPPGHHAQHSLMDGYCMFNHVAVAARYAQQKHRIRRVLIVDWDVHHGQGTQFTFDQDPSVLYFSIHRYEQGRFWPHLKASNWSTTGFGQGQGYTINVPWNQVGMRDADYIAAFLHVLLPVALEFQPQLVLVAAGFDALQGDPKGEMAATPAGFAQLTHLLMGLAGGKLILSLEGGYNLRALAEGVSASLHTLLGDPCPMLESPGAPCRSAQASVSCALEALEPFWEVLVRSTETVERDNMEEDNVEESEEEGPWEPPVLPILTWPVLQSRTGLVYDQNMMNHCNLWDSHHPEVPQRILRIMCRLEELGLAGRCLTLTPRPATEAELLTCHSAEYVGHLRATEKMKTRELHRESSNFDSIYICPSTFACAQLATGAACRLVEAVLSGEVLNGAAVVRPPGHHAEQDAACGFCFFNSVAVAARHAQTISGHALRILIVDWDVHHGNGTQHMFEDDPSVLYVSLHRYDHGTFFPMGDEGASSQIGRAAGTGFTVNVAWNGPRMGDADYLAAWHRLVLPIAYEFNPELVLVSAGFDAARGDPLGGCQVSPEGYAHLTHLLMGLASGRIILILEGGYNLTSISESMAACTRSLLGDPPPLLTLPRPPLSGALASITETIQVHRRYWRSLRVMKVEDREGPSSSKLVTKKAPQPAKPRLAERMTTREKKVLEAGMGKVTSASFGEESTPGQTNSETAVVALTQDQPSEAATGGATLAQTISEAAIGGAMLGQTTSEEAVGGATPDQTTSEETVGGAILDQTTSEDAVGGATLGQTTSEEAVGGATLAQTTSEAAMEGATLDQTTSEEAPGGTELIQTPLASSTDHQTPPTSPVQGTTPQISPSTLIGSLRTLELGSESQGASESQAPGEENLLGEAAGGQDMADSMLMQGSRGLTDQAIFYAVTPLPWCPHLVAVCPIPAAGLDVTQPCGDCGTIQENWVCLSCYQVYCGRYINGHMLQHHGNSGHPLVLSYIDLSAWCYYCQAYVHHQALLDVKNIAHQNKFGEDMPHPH
compound,measurement,setting,value
COc1cccc2c1C(=O)c1c(O)c3c(c(O)c1C2=O)C[C@@](O)(C(C)=O)C[C@@H]3O[C@H]1C[C@H](NCc2ccc(NC(=O)CCCCCCC(=O)NO)cc2)[C@H](O)[C@H](C)O1,Drug uptake,[1],Active
same,IC50,Histone deacetylase 8,220 nM
same,IC50,SK-MES-1,470 nM
same,inhibition,[2],Dose-dependent effect
same,IC50,DU-145,130 nM
same,inhibition,[3],Active
same,IC50,[4],64.7 nM
same,Drug uptake,[5],Active
same,IC50,MCF7,990 nM
same,Activity,[6],inactive
same,IC50,[7],20 nM
